Screening data: PubChem, several laboratories
This is a sample that favours compounds with a hit; in the whole collection about 1.9% have one here.
IMP-1 inh: IMP-1 metallo-beta-lactamase inhibitors, primary screen, biochemical, epi-absorbance readout, Pseudomonas aeruginosa enzyme; purified IMP-1, nitrocefin hydrolysis, epi-absorbance fluorescence; inhibition, % at 5.6 µM; 290,000 tested, 0.45% active;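 active = inhibition above the mean plus 3 SD of all compounds in the same screening run, cut at about 4.5% in these data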;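 note: 0% = IMP-1 with DMSO and 100% = DMSO wells lacking enzyme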
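System: purified recombinant IMP-1 beta-lactamase. Medium: Zinc- and detergent-supplemented HEPES buffer, pH 7.1. Compound: one 5.6 µM dose […]. Schedule: 15 min preincubation plus 25 min reaction at 25 °C. Technique: Epi-absorbance fluorescence, 480 nm excitation, 530 nm emission.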
SUMO HTRF inh: inhibitors of in vitro SUMOylation cascade, primary screen, biochemical, HTRF, uHTS; SUMO-conjugating enzyme UBC9 (Homo sapiens), P63279; HTRF SUMOylation assay, SAE1/SAE2 + UBC9; inhibition, % at 35 µM; 290,000 tested, 0.36% active; AID 2006, 2009; in the data active = inhibition above about 50%, passing the limit was not always enough
p-CIP stab down: p/CIP-EGFP fusion destabilizers, primary screen, fluorescence, F442A cells; 290,000 tested, 0.01% active; 16 h; decrease of EGFP signal, % at 10 µM;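 active = EGFP signal decrease of at least 30% at 10 µM or well 3 SD below plate mean, unless failing retest; inactive = the rest, including hits failing retest or dose response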
VIM-2 inh: VIM-2 metallo-beta-lactamase inhibitors, primary screen, biochemical, epi-absorbance readout, Pseudomonas aeruginosa enzyme; 290,000 tested, 0.89% active; AID 1527, 2009; inhibition, % at 5.6 µM; purified VIM-2, nitrocefin hydrolysis, epi-absorbance fluorescence;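 active = inhibition above the mean of all tested compounds plus 3 SD, cutoff set per screening run, cut at about 7.5% in these data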;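 note: red hydrolysis product quenches plate fluorescence so inhibitors raise well fluorescence; 0% = enzyme with DMSO and 100% = DMSO without enzyme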
Fh CTSL1 inh: Fasciola hepatica cathepsin L1 inhibitors, primary screen, counter-screen for PFM18AAP inhibitor project, biochemical, QFRET, fluorogenic peptide substrate; recombinant F. hepatica cathepsin L1, Z-Leu-Arg-MCA fluorescence; inhibition, % at 5.96 µM; 300,000 tested, 0.49% active; AID 1906, 2009;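 active = inhibition above the mean of all tested compounds plus 3 SD, set per screening campaign, cut at about 17% in these data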;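 note: 0% = plate median of test compound wells and 100% = 1 µM Z-Phe-Ala-diazomethylketone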
T cell HTS: modulators of CD8 T cell-vesicle binding, primary screen, mouse 2C CD8+ T cells, flow cytometry. 2C CD8+ T cell-vesicle binding; hits give low values. 330,000 tested, 0.068% active. response (vesicle binding), % at 7 µM;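 active = response, share of CD8 T cells binding vesicles, and their 90th percentile fluorescence all below set limits, cut at about 80% in these data, passing the limit was not always enough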;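 note: values below 100% mean blocked vesicle binding to the CD8+ T cells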
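System: murine 2C transgenic CD8+ T lymphocytes; also added: QL9-loaded Drosophila micro-vesicles; times: binding 1.5 h at 37 °C; measured by: flow cytometry, PE anti-B7-1 (FL2) versus Alexa647 anti-CD8 (FL8), PFA-fixed; control set: Peptide-free naked vesicles (low) and QL9 vesicles with 0.7% DMSO vehicle (high)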
The depositor's hits bear a star.

How did COc1ccc(CCNC(=O)c2cc(=O)c3cc(C)ccc3o2)cc1OC do in these assays?
IMP-1 inh: -1; SUMO HTRF inh: 7; p-CIP stab down: -16; VIM-2 inh: -1; Fh CTSL1 inh: 5; T cell HTS: 262

Results for COc1ccccc1N(CC(O)COc1ccccc1C)S(=O)(=O)c1ccccc1 (stereo not given) ?
IMP-1 inh: -2; SUMO HTRF inh: -1; p-CIP stab down: -11; VIM-2 inh: -3; Fh CTSL1 inh: 1; T cell HTS: 281

How did N#C/C(=C(/O)Cc1ccccc1)P(=O)(c1ccccc1)c1ccccc1 do in these assays?
IMP-1 inh: -1; SUMO HTRF inh: 8; p-CIP stab down: -13; VIM-2 inh: -1; Fh CTSL1 inh: 0; T cell HTS: 369

What do the screens show for `Cc1cc(C)c(NC(=O)COC(=O)C2=COCCO2)c(Cl)c1`?
Fh CTSL1 inh: -11; T cell HTS: 317

How did COc1cc(OC)cc(-c2n[nH]c(=S)n2-c2ccc3c(c2)OCCO3)c1 do in these assays?
IMP-1 inh: -5; SUMO HTRF inh: 0; p-CIP stab down: 2; VIM-2 inh: 8.1*; Fh CTSL1 inh: -1; T cell HTS: 169

What do the screens show for `CCCCSc1nc2sc3c(c2c(=O)[nH]1)CCC3`?
IMP-1 inh: -3; SUMO HTRF inh: 11; p-CIP stab down: 0; VIM-2 inh: -3; Fh CTSL1 inh: -1; T cell HTS: 274

How did O=c1[nH]c(Cc2cccc(C(F)(F)F)c2)nc2ccccc12 do in these assays?
IMP-1 inh: -3; SUMO HTRF inh: 23; p-CIP stab down: -8; VIM-2 inh: -4; Fh CTSL1 inh: 1; T cell HTS: 220

What do the screens show for `COc1ccc(C(=O)N/C(=C\c2ccco2)C(=O)NCCCn2ccnc2)cc1`?
IMP-1 inh: 0; SUMO HTRF inh: 5; p-CIP stab down: -9; VIM-2 inh: -3; Fh CTSL1 inh: 5; T cell HTS: inactive

How did O=C(NCCO)c1cccc2c1C(=O)c1ccccc1-2 do in these assays?
IMP-1 inh: -2; SUMO HTRF inh: 5; p-CIP stab down: -7; VIM-2 inh: 7.9*; Fh CTSL1 inh: 5; T cell HTS: 224

What do the screens show for `CCCc1cc(NC(=O)CCl)n(-c2ccccc2)n1`?
IMP-1 inh: -1; SUMO HTRF inh: 9; p-CIP stab down: -24; VIM-2 inh: -4; Fh CTSL1 inh: 79*; T cell HTS: 274

How did CCN(CC(=O)NCc1ccc(Cl)cc1)C(=O)CCC(=O)c1ccc(F)cc1 do in these assays?
Fh CTSL1 inh: -2; T cell HTS: 223

What do the screens show for `Cc1ccc(NC(=O)Cn2cncc2-c2ccc([N+](=O)[O-])cc2)cc1C`?
IMP-1 inh: 12*; SUMO HTRF inh: -4; p-CIP stab down: -6; VIM-2 inh: -2; Fh CTSL1 inh: 4; T cell HTS: 122

Results for COc1ccc(S(=O)(=O)Nc2ccncc2)c(C)c1C ?
IMP-1 inh: -3; SUMO HTRF inh: 23; p-CIP stab down: -5; VIM-2 inh: -4; Fh CTSL1 inh: 2; T cell HTS: 304

What do the screens show for `Cc1ccc(N2CC(C)Cn3c2nc2c3c(=O)[nH]c(=O)n2C)cc1` (stereo not given)?
IMP-1 inh: 0; SUMO HTRF inh: 3; p-CIP stab down: -10; VIM-2 inh: 5

What do the screens show for `COc1cc(OC)cc(C(=O)NCc2cccnc2)c1`?
IMP-1 inh: -1; SUMO HTRF inh: 19; p-CIP stab down: -2; VIM-2 inh: 1; Fh CTSL1 inh: 19*; T cell HTS: 392

Results for CCn1cc(C(=O)OCC(=O)NCc2ccccc2Cl)c(=O)c2ccc(C)nc21 ?
IMP-1 inh: -3; SUMO HTRF inh: 12; p-CIP stab down: 7; VIM-2 inh: 2; Fh CTSL1 inh: 17*; T cell HTS: 127

What do the screens show for `CC(=O)c1ccc(NC(=O)CC2Nc3cccc4cccc(c34)NC2=O)cc1` (stereo not given)?
IMP-1 inh: -1; SUMO HTRF inh: 96*; p-CIP stab down: -1; VIM-2 inh: 2; Fh CTSL1 inh: 4; T cell HTS: 321

Results for c1ccc(CSC2=NNC(c3ccccn3)S2)cc1 (stereo not given) ?
IMP-1 inh: -3; SUMO HTRF inh: -151; p-CIP stab down: -12; VIM-2 inh: -3; Fh CTSL1 inh: 0; T cell HTS: 68*

Results for N#C/C(N=Nc1ccccc1O)=N\Nc1ccccc1O ?
Fh CTSL1 inh: 34*; T cell HTS: 446

What do the screens show for `O=C(CCNC(=O)c1ccc([N+](=O)[O-])cc1)Nc1ccccc1N1CCCCC1`?
Fh CTSL1 inh: -5; T cell HTS: 324

Results for O=C(CSc1nc2ccsc2c(=O)n1CC1CCC(C(=O)O)CC1)c1ccc(Cl)cc1 (stereo not given) ?
IMP-1 inh: 14*; SUMO HTRF inh: 35; p-CIP stab down: -10; VIM-2 inh: -1; Fh CTSL1 inh: -2; T cell HTS: 224

Results for c1ccc(COc2ccc(OCCN3CCCC3)cc2)cc1 ?
IMP-1 inh: -2; SUMO HTRF inh: 6; p-CIP stab down: -6; VIM-2 inh: -2; Fh CTSL1 inh: -4; T cell HTS: 332

Results for O=C(O)c1ccc2cccnc2n1 ?
IMP-1 inh: -1; SUMO HTRF inh: 7; p-CIP stab down: 0; VIM-2 inh: -1; Fh CTSL1 inh: -4; T cell HTS: 224

How did Cn1nccc1NC(=O)Nc1cccc(Cl)c1 do in these assays?
IMP-1 inh: -2; SUMO HTRF inh: 59*; p-CIP stab down: 3; VIM-2 inh: -2; Fh CTSL1 inh: 10; T cell HTS: 220

How did COc1ccc(C2=CSC3=NCCN23)cc1OC do in these assays?
IMP-1 inh: -4; SUMO HTRF inh: 6; p-CIP stab down: -12; VIM-2 inh: 9.0*; Fh CTSL1 inh: -2; T cell HTS: 523

What do the screens show for `COc1cc2c(C#N)c(N3CCN(C)CC3)nc(N)c2c(N)n1`?
IMP-1 inh: -4; SUMO HTRF inh: 99*; p-CIP stab down: -2; VIM-2 inh: 3; Fh CTSL1 inh: 2; T cell HTS: 167

Results for COc1ccc(C2C3=C(CC(C)(C)CC3=O)N(CC(=O)O)C3=C2C(=O)CC(C)(C)C3)cc1OC ?
IMP-1 inh: -1; SUMO HTRF inh: 0; p-CIP stab down: -14; VIM-2 inh: 0; Fh CTSL1 inh: 20*; T cell HTS: 247

How did C/C(=N/NC(=O)c1nnn(-c2nonc2N)c1COc1ccccc1)c1ccc(O)cc1 do in these assays?
IMP-1 inh: -2; SUMO HTRF inh: 0; p-CIP stab down: -15; VIM-2 inh: -1; Fh CTSL1 inh: 1; T cell HTS: 328

Results for C=C1c2cc(OC)ccc2NC(=O)N1CC ?
IMP-1 inh: 5.8*; SUMO HTRF inh: 10; p-CIP stab down: -2; VIM-2 inh: 2; Fh CTSL1 inh: -4; T cell HTS: 226

How did CCn1c2ccccc2c2nnc(SCC(=O)NC3CCS(=O)(=O)C3)nc21 (stereo not given) do in these assays?
IMP-1 inh: -4; SUMO HTRF inh: 9; p-CIP stab down: -14; VIM-2 inh: 3; Fh CTSL1 inh: 2; T cell HTS: 275
